Test results taken from publication PMC2943143 (Biochemical pharmacology, 2010).
pIC50, pKi: −log10 of the molar value. Entries after “also recorded” stand apart in the source; their conditions may differ.

Tests used:
human pol γ = human pol γ (Homo sapiens, UniProt P54098); experiment: Pol assay, human pol γ; format: biochemical; details: 100 and 1,000 nM PGG, Fig. 1C; compared with B- and Y-family pols
Outline: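 Test compound was dissolved in DMSO and sonicated 30 s. It was preincubated with enzyme (0.05 unit final) in 50 mM Tris-HCl pH 7.5, 1 mM DTT, 50% glycerol and 0.1 mM EDTA at 0 °C for 10 min. This was added to each enzyme's standard reaction mix with poly(dA)/oligo(dT)18 (A/T = 2/1) template-primer and dTTP substrate, then incubated at 37 °C for 60 min. Activity is given as % of inhibitor-free control.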

T7 RNA polymerase = T7 RNA polymerase (Escherichia phage T7, UniProt P00573); experiment: T7 RNA polymerase assay; format: biochemical; details: highest tested concentration 1 μM, supplemental Fig. S1B
Sequence of T7 RNA polymerase (P00573 whole entry): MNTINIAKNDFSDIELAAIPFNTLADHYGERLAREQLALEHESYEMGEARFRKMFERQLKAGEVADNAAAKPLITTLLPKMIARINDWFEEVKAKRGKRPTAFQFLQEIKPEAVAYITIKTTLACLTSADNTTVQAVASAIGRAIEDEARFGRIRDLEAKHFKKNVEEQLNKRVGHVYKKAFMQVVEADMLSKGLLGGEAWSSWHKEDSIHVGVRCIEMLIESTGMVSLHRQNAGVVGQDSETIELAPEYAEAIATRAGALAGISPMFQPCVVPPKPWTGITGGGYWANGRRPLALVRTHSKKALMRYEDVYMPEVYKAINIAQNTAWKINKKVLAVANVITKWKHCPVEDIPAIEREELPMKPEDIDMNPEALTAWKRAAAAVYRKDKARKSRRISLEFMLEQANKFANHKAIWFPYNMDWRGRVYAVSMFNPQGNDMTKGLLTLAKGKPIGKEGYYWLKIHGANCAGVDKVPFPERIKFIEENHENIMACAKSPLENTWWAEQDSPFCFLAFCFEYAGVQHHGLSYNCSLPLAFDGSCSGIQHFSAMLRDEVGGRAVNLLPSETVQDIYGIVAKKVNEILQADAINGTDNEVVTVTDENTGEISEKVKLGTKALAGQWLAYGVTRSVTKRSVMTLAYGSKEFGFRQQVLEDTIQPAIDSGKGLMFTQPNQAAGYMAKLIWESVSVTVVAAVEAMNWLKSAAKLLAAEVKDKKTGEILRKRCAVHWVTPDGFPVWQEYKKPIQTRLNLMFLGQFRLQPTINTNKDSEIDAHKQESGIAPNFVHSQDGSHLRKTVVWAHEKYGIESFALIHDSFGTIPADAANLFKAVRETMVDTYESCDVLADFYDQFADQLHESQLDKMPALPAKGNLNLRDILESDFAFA

human telomerase = human telomerase (Homo sapiens, UniProt O14746); experiment: Telomerase assay; format: biochemical; details: highest tested concentration 1 μM, supplemental Fig. S1B
Sequence of human telomerase (O14746 whole entry): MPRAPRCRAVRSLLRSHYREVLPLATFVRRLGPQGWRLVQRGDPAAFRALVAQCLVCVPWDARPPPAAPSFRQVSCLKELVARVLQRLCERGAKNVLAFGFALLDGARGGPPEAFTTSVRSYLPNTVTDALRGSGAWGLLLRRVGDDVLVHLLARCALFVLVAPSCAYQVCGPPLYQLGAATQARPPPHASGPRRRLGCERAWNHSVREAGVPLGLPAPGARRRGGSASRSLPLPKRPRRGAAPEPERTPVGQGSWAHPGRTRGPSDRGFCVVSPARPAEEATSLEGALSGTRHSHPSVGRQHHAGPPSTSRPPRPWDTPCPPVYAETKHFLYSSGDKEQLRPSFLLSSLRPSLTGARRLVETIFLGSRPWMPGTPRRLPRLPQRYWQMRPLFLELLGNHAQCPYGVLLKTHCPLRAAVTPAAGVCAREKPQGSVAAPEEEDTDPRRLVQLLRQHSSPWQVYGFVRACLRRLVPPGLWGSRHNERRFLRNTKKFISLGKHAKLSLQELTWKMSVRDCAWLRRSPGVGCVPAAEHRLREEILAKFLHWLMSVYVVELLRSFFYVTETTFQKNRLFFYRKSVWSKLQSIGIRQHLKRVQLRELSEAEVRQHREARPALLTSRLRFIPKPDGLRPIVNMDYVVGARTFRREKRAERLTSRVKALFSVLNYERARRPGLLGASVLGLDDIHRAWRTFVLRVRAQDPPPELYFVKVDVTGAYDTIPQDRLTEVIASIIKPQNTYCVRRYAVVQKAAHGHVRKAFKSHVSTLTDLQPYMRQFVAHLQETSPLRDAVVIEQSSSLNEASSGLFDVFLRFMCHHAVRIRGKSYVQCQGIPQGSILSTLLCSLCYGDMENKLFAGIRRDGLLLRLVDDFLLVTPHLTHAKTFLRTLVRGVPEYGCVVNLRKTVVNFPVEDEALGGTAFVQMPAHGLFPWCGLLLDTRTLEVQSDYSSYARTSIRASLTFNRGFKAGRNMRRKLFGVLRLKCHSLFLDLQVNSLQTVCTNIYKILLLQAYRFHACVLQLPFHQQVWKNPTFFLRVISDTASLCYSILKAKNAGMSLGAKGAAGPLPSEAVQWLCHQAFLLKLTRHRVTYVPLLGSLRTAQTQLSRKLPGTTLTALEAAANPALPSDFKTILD

calf thymus TdT = calf thymus TdT (Bos taurus, UniProt P06526); experiment: Pol assay, calf TdT; format: biochemical; details: 100 and 1,000 nM PGG, Fig. 1C
Sequence of calf thymus TdT (P06526 whole entry): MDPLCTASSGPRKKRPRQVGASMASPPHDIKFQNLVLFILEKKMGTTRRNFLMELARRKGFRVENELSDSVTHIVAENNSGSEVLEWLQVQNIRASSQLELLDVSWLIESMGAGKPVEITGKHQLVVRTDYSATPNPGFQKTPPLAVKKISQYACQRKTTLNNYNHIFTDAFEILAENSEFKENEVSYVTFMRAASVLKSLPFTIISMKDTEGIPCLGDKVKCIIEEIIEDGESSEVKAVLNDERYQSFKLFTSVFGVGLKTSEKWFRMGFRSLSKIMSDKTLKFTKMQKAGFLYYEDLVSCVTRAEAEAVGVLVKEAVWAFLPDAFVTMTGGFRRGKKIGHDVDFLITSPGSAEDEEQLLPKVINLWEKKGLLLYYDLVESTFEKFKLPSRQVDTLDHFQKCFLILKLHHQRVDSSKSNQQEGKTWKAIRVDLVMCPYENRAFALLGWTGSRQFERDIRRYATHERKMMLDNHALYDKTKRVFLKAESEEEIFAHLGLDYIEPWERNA
Outline: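 TdT was assayed with oligo(dT)18 (3′-OH) primer and dTTP substrate. Test compound in sonicated DMSO was preincubated with 0.05 unit enzyme in 50 mM Tris-HCl pH 7.5, 1 mM DTT, 50% glycerol and 0.1 mM EDTA at 0 °C for 10 min. Reaction ran at 37 °C for 60 min. Remaining activity is expressed relative to no-inhibitor control.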

[1] = molecular target: HIV reverse transcriptase; details: read-out: IC50, HIV reverse transcriptase; cited from earlier work
Beta-secretase = details: cited from earlier work
HIV integrase = details: read-out: IC50, HIV integrase; cited from earlier work
human PCa PC-3 cells = details: i.p. injection, every other day, 25 mg/kg, nude mice; cited from earlier work
Xanthine oxidase = details: read-out: IC50, Xanthine oxidase; cited from earlier work

Sequence of human pol γ (P54098 whole entry): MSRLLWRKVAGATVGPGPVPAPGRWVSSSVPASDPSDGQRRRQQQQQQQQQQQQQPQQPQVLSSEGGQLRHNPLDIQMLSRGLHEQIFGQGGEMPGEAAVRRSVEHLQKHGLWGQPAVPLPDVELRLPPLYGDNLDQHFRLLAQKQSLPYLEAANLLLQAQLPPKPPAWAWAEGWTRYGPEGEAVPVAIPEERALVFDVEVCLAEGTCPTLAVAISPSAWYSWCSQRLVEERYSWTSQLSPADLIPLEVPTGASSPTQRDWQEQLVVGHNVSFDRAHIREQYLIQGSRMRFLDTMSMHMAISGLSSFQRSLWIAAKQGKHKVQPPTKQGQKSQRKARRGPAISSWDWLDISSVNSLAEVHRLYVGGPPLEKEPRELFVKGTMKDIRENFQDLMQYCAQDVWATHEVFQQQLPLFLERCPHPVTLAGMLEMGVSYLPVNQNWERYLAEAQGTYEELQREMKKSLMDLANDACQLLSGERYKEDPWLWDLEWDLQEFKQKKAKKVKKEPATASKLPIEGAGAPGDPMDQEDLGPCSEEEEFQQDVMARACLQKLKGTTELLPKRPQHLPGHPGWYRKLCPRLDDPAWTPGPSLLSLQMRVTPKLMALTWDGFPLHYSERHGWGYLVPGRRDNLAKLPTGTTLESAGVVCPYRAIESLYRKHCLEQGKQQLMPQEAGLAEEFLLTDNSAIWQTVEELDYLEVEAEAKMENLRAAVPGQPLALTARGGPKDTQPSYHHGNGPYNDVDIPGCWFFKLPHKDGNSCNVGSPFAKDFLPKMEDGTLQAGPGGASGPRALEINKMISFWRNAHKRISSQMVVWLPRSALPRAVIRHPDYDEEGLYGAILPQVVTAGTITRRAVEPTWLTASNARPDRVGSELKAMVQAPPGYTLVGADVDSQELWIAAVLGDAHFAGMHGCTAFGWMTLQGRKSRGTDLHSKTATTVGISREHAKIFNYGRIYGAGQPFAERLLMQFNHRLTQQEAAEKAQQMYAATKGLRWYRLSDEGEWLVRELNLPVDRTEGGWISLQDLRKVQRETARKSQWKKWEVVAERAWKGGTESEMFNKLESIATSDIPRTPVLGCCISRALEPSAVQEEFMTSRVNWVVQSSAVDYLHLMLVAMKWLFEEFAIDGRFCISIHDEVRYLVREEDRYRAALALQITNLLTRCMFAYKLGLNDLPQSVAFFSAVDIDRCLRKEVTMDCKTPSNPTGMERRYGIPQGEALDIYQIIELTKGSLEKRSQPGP

O=C(OC[C@H]1O[C@@H](OC(=O)c2cc(O)c(O)c(O)c2)[C@H](OC(=O)c2cc(O)c(O)c(O)c2)[C@@H](OC(=O)c2cc(O)c(O)c(O)c2)[C@@H]1OC(=O)c1cc(O)c(O)c(O)c1)c1cc(O)c(O)c(O)c1 [PGG, 1,2,3,4,6-penta-O-galloyl-β-D-glucose]
inhibitory activity on pol γ (family A) (human pol γ): lower
effect on T7 RNA polymerase activity (T7 RNA polymerase): did not suppress
effect on human telomerase activity (human telomerase): did not suppress
effect on TdT activity (calf thymus TdT): not affected; also recorded: not sensitive
pIC50 [1]: < 4.00
Mode of Inhibition, Beta-secretase (Beta-secretase): Non-competitive for Rh-EVNLDAEFK-Quencher
pIC50 (Beta-secretase; read-out: IC50, Beta-secretase): 5.42
pKi (Beta-secretase; read-out: Ki, Beta-secretase): 5.29
pIC50 (HIV integrase): 4.86
growth of PC-3 cells inoculated into the tibia (human PCa PC-3 cells): positive inhibitory efficacy
pIC50 (Xanthine oxidase): 5.49
